Hep lipid drop: inhibitors of hepatocyte lipid droplet formation, primary screen, imaging, high-throughput imaging, BODIPY stain; inhibition, % at 6.5 µM; hit rate 0.4% among 240,000; AID 1656, 2009; AML12 mouse hepatocytes, oleate lipid droplets;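 active = lipid droplet intensity inhibited by at least 50%, with more than 500 cells counted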
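Material – AML12 mouse liver cells · Also added – oleate loading, 100 µM · Compound dosing – 6.5 µM single-point dosing · Times – overnight treatment with compound plus oleate · Measured by – fluorescence imaging, 20x objective, two fields per well · Read-out – percent inhibition of filter-corrected integrated lipid droplet intensity per well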
TLR9-MyD88 block: inhibitors of TLR9-MyD88 association in cells, primary screen, cell-based, CHO, BLA complementation, fluorescence | CCF4 FRET ratio | AID 504734, 2011 | hit rate 0.21% among 340,000 | Toll-like receptor 9 (Homo sapiens) + Myeloid differentiation primary response protein … | inhibition, % at 4.98 µM;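 active = inhibition above the mean over all tested compounds plus 3 SD, cut at about 21% in these data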;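 also: 0% = DMSO only wells and 100% = clavulanate BLA inhibitor control wells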
SR-BI HDL uptake: inhibitors of SR-BI mediated HDL lipid uptake, primary screen, ldlA[mSR-BI] cells, fluorescence, single point | AID 488896, 2010 | hit rate 0.96% among 320,000 | ldlA[mSR-BI] CHO cells, DiI-HDL uptake fluorescence, 3 h | Scavenger receptor class B member 1 (Mus musculus), Q61009 | inhibition, % at 12.5 µM;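 active = mean replicate inhibition of at least 70% and a set share of replicates each scoring 70 or more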;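 also: 0% = median of neutral control wells and 100% = median of positive control wells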
Target sequence (Q61009 whole entry, looked up): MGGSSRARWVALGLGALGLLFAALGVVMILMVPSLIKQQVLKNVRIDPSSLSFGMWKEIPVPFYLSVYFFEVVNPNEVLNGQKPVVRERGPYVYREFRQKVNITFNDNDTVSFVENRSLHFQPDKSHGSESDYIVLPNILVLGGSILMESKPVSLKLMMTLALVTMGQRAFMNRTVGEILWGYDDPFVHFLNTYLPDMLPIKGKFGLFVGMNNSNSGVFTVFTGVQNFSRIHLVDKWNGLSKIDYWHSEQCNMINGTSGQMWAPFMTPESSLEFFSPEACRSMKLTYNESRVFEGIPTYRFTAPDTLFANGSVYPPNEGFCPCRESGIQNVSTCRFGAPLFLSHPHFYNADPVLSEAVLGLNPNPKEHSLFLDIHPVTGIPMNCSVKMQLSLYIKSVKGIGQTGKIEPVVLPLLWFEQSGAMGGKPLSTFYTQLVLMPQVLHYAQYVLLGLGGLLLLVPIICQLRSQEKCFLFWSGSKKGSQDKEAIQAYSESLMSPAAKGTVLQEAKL
SR-BI uptake up: activators of SR-BI mediated DiI-HDL uptake, primary screen, ldlA[mSR-BI] CHO cells, DiI fluorescence; 3 h; 100 = double the neutral-control signal; activation, % at 12.5 µM; hit rate 0.096% among 320,000;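 active = mean replicate activation of at least 60% and every replicate at or above 60%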;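 also: 0% = median plate neutral-control signal and 100% = twice that signal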
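Test system: SR-BI-overexpressing, LDLR-lacking CHO cells. Measured by: DiI fluorescence, bottom read. Medium: Ham's F12 with 0.5% BSA, HEPES 25 mM, pH 7.4. Timing: 3 h uptake period with compound, 37 °C.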
NOD2-RIPK2 inh: NOD2-RIPK2 binding disruptors in cells, primary screen, fluorescence, CHO cells, BLA complementation; Receptor-interacting serine/threonine-protein kinase 2 (Homo sapiens), O43353; CCF4 ratio; inhibition, % at 4.98 µM; hit rate 0.38% among 360,000; AID 624267, 2012; in the data active = inhibition above about 21%;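 also: 0% = vehicle only and 100% = reference blocker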
TLR4-MyD88 BLA: inhibitors of TLR4-MyD88 association in cells, primary screen, cell-based, HeLa CL3-4, BLA complementation, FRET ratio; Toll-like receptor 4 (Homo sapiens) + Myeloid differentiation primary response protein …; HeLa CL3-4 TLR4/MyD88 BLA complementation; hit rate 0.18% among 200,000; inhibition, % at 8.4 µM; in the data active = inhibition above about 25%;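 also: 0% = vehicle and 100% = reference inhibitor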
Hep lipid conf: hepatocyte lipid droplet accumulation inhibitors, confirmation, imaging, AML12 mouse hepatocytes, single concentration, high-content | hit rate 65% among 870 | BODIPY lipid droplet imaging; droplets induced with 100 µM oleic acid | shares compounds with Hep lipid drop | inhibition, % at 5.2 µM | AID 463183, 2010;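 active = inhibition of lipid droplet metric at least 50%, with more than 300 cells in each of four replicates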;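 also: plate controls were DMSO with oleic acid for no effect and 5 µM Triacsin-C for full effect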
AML12 cytotox: AML12 hepatocyte cytotoxicity, counter-screen for hepatic lipid droplet formation project, imaging, DAPI nuclear morphology imaging; AID 463200, 2010; z-score at 5 µM; hit rate 3% among 870; AML12 mouse hepatocytes; stronger effect = higher value; cells fed 100 µM oleate overnight; shares compounds with Hep lipid drop; in the data active = z-score above about 6.3;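 also: compound exposure lasted overnight at 37 °C before fixation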
AML12 tox conf: AML12 hepatocyte cytotoxicity, confirmation, cytotoxicity control for hepatic lipid droplet formation project, cell-based, single concentration; shares compounds with Hep lipid drop; AML12 mouse hepatocyte viability, ATP luminescence; cells loaded with 100 µM oleic acid; cytotoxicity, % at 50 µM; 530 tested, under 10 active;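 active = cytotoxicity above 50% in each of four replicates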;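 also: compound exposure lasted overnight at 37 °C before the ATP read; 0% = DMSO-treated cells and 100% = wells with no cells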
* marks the source's active call; other numbers are inactive results; · = no result shown. Compounds with a hit are over-represented: about 1.6% of the library has one in this group of screens.

SMILES	Hep lipid drop	TLR9-MyD88 block	SR-BI HDL uptake	SR-BI uptake up	NOD2-RIPK2 inh	TLR4-MyD88 BLA	Hep lipid conf	AML12 cytotox	AML12 tox conf
Oc1ccc2ccccc2c1N=Nc1ccccc1F	93*	4	·	·	-5	·	95*	0.84	·
CCCOc1ccc(CNC(=O)c2ccc3nc(N4CCOCC4)sc3c2)cc1	54*	0	25	-25	4	·	99*	-0.65	12
COc1ccc(C(OC(=O)c2ccco2)C(=O)NC2CCCC2)cc1OC (stereo unspecified)	6	-7	-14	14	-10	·	·	·	·
N=c1c(C(=O)NCCN2CCOCC2)cc2c(=O)n3ccccc3nc2n1CCCN1CCOCC1	52*	0	4	-4	-6	·	16	-0.46	·
CCCNS(=O)(=O)c1ccc(CCC(=O)Nc2cc(Cl)ccc2Oc2ccccc2)cc1	63*	-3	24	-24	3	-4	93*	-0.022	38
O=[N+]([O-])c1cc(Cl)ccc1NCCNc1ncc(C(F)(F)F)cc1Cl	52*	0	16	-16	2	3	44	0.6	·
O=C(NCCN1CCC(n2c(=O)[nH]c3ccccc32)CC1)c1ccc(Cl)c(Cl)c1	·	·	·	·	7	·	·	·	·
COc1ccc(CCNS(=O)(=O)c2ccc3c(c2)CC(C)N3C(=O)C2CC2)cc1OC (stereo unspecified)	·	8	·	·	-7	·	·	·	·
COc1ccc(C(=O)c2cnc3cc4c(cc3c2C)OCO4)cc1	11	9	19	-19	10	0	·	·	·
CCOC(=O)Nc1ccc2c(c1)Cc1cc([N+](=O)[O-])ccc1-2	·	6	56	-56	15	·	·	·	·
Cc1ccc(-n2nnnc2SCC(=O)Nc2ncc(Cc3ccccc3Cl)s2)cc1	79*	-2	25	-25	1	4	104*	0.26	10
CCC(Sc1nc2ccsc2c(=O)n1-c1ccc(Cl)c(C)c1)C(=O)NCc1ccco1 (stereo unspecified)	54*	0	26	-26	1	-28	64*	0.076	·
CCn1cc([N+](=O)[O-])c(C(=O)N2N=C(c3ccc4ccccc4c3)CC2c2ccccc2O)n1 (stereo unspecified)	79*	0	10	-10	-2	4	88*	-1.6	11
CCCCCCn1c(N2CCN(c3ccccc3)CC2)nc2c1c(=O)[nH]c(=O)n2C	58*	2	-2	2	-15	15	93*	-1.2	-11
Clc1cccc(Nc2nc(-c3ccncc3)cs2)c1	91*	-3	68	-68	4	-14	58	17*	·
CCOc1ccc(CCNC(=O)C2CC(=O)N(Cc3ccc(OC)cc3)C2)cc1OCC (stereo unspecified)	57*	0	32	-32	-1	·	93*	-0.16	16
CC(=O)N/C(=C/C(C)C)c1ccccc1	·	1	1	-1	-14	·	·	·	·
Cc1ccc(C(=O)Nc2nc3ccc(S(C)(=O)=O)cc3s2)cc1C	·	7	59	-59	1	·	·	·	·

Source: PubChem BioAssay
